# Assay results collected from several papers.
Structure (SMILES),test,system,conditions,quantity,value
CN1CCN(C(=O)[C@H](CCCN[C@@H]2C[C@H]2c2ccc(F)cc2)NC(=O)c2ccc(-n3ccnn3)cc2)CC1,,"CD-1 mouse, plasma","oral, 10 mg/kg",AUC(0-t),2270 nM·h
CN(C)C/C=C/C(=O)Nc1cc2c(Nc3ccc(F)c(Cl)c3)ncnc2cc1O[C@H]1CCOC1,chemical stability,PBS,"250 µM, pH 7.4",half-life,> 100 h
Nc1ncn([C@H]2C[C@H](O)[C@@H](CO)O2)c(=O)n1,,"female C57BL/6 mouse, plasma","intravenous, 0.4 mg/kg",AUC(0-t),0.182 µg·h/mL
Cc1c(C(=O)O)ccc2c3n(nc12)[C@@H]1[C@H](C3)N(CC2CC2)[C@@]2(C(=O)Nc3cc(Cl)ccc32)[C@H]1c1cccc(Cl)c1F,,"FVB mouse, plasma","oral, 10 mg/kg, single dose",bioavailability,79%
Cc1cc2sc(N)nc2c2cccnc12,,"female BALB/c mouse, plasma","intraperitoneal, 30 mg/kg, single dose",AUC(0-t),45.5 µg·h/mL
CC(C)C[C@H](NC(=O)[C@@H]1COCCCCCC(=O)N2C[C@H](F)C[C@H]2C(=O)N1)C(=O)[C@@]1(C)CO1,,"male BALB/c mouse, plasma","oral, 150 mg/kg",bioavailability,~10%
CNC(=O)c1ccc(N2C(=S)N(c3ccc(C#N)c(C(F)(F)F)c3)C(=O)C2(C)C)cc1F,,"male C57BL/6 mouse, plasma","oral, 0.0215 mmol/kg",bioavailability,45%
CCN1CCN(Cc2ccc(NC(=O)c3ccc(C)c(NC(=O)c4cncc(-c5cccs5)c4)c3)cc2C(F)(F)F)CC1,,"mouse, plasma","intraperitoneal, 15 mg/kg, single dose",AUC(0-inf),1.75 µg·h/mL
Cc1c(C(=O)O)ccc2c3n(nc12)[C@@H]1[C@H](C3)N(CC2CC2)[C@@]2(C(=O)Nc3cc(Cl)ccc32)[C@H]1c1cccc(Cl)c1F,,"female mouse, plasma","oral, 5 mg/kg",bioavailability,119%
CC1=NN(/C(=N/c2nnc(C)s2)Nc2ccc(C)c(C)c2)C(c2cc(F)c(F)c(F)c2)S1 (stereo not shown),,"male CD-1 mouse, plasma","oral, 30 mg/kg",bioavailability,13.4%
CCOc1ccc(N(C)S(=O)(=O)c2cc(Cl)sc2C(=O)Nc2cc(Cl)cc(C(=O)O)c2)cc1OC,,"male C57BL/6 mouse, plasma","intraperitoneal, 10 mg/kg",AUC(0-inf),6.1 µg·h/mL
Nc1ccc(/N=N/c2cccc(F)c2F)c(N)n1,,"male CD-1 mouse, plasma","intraperitoneal, 100 mg/kg",bioavailability,261%
Cc1cc(-c2cn[nH]c2-c2cccc(OCc3cccc(C#N)c3)c2)cc(C)n1,,"mouse, plasma","oral, 200 mg/kg",bioavailability,47%
